Experimental findings from ChEMBL document CHEMBL4334452, “Monosaccharide Analogues of Anticancer Peptide R-Lycosin-I: Role of Monosaccharide Conjugation in Complexation and the Potential of Lung Cancer Targeting and Therapy” (J Med Chem, 2019) are described below.

Data set [1] concerns the target T1, Solute carrier family 2, facilitated glucose transporter member 1 (Homo sapiens) (UniProt P11166).
T1 sequence (whole entry): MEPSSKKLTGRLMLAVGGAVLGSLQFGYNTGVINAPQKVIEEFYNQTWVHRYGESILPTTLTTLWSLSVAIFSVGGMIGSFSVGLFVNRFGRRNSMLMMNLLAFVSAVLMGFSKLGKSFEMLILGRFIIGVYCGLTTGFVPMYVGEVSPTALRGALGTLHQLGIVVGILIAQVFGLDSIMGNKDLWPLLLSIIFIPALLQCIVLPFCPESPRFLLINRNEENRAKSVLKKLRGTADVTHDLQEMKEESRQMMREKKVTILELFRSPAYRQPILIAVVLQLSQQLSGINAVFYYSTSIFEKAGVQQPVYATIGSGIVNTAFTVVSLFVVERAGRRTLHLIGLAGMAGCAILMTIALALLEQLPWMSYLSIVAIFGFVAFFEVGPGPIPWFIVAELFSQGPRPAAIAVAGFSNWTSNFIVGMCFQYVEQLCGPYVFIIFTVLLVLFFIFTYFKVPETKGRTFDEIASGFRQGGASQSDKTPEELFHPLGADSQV
Nature of the data set: Binding affinity to GLUT1 in human A549 cells harboring luciferase gene assessed as cytotoxicity by measuring reduction in cell viability after 24 hrs by CCK8 assay. In kind it is cell-based.

The subject of data set [2] is A549. Nature of the data set: Induction of apoptosis in human A549 cells assessed as increase in caspase-3 activity at 15 uM measured after 24 hrs by Ac-DEVD-pNA substrate based assay relative to control. In kind it is functional. The essentials:
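A549 cells treated 24 h with 15 µM peptide, or medium as control. Cells lysed, and supernatant incubated with Ac-DEVD-pNA (2 mM). Absorbance read at 405 nm; activity ratio expressed against blank control, n=3.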

The subject of data set [3] is A549. Nature of the data set: Induction of apoptosis in human A549 cells assessed as necrotic cells at 8 uM measured after 4 hrs by Annexin V-FITC/propidium iodide staining-based flow cytometry (reference value: 0.51%). In kind it is functional. In outline:
(§1)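 A549 cells grown 24 h, trypsinized, then resuspended in medium with 8 µM peptide for 4 h at 37 °C. Cells washed with cold PBS, stained with Annexin V-FITC/PI, and analysed by flow cytometry.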

The subject of data set [4] is A549. Nature of the data set: Antitumor activity against human A549 cells expressing luciferase gene xenografted in Balb/c nu/nu mouse assessed as tumor growth inhibition at 9 mg/kg, ip administered every 2 days for seven times measured on day 14 by bioluminescent imaging analysis. In kind it is functional, organism-based. In outline: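 Male BALB/c nu/nu mice, 4-6 weeks old, carrying subcutaneous A549-luciferase xenografts in the right back. Dosing started when tumors reached 100-200 mm³ (day 0), five per group. Peptide was given at 9 mg/kg i.p. in 200 µL every other day for 7 doses; PBS served as control. Bioluminescent imaging on day 14; tumor size and body weight tracked. Tumors fixed in paraformaldehyde, paraffin-sectioned, TUNEL-stained.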

A short description of data set [5]: Drug uptake in spleen of Balb/c nu/nu mouse xenografted with human A549 cells expressing luciferase gene at 9 mg/kg, ip measured after 6 hrs by fluorescence assay. The data set is classed as ADME, organism-based. Conditions: in vivo.
Data set [6] relates to A549. Nature of the data set: Induction of morphological changes in 3D spheroids of human A549 cells assessed as disruption of cell morphology at 30 uM treated every 2 days for 6 days measured every 3 days during compound dosing by microscopic analysis. In kind it is functional, cell-based. The essentials:
(§2)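 A549 3D spheroids, one per well, in 10% medium with peptide at 30 µM final. Dosed at day 0, then re-added at days 2 and 4, for 6 days total. Spheroids washed thrice, then imaged and sized at days 0, 3 and 6. Viability read by CCK-8.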

Data set [7] can be described thus: Drug uptake in liver of Balb/c nu/nu mouse xenografted with human A549 cells expressing luciferase gene at 9 mg/kg, ip measured after 6 hrs by fluorescence assay. In kind it is ADME, organism-based. Conditions: in vivo.
The subject of data set [8] is A549. Nature of the data set: Antitumor activity against human A549 cells expressing luciferase gene xenografted in Balb/c nu/nu mouse assessed as reduction in tumor volume at 3 mg/kg administered intratumorally every 3 days for four times measured on day 12 by bioluminescent imaging analysis. The data set is classed as functional, organism-based. In outline: (§3)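 Male BALB/c nu/nu mice, 4-6 weeks old, with subcutaneous A549-luciferase xenografts. Treatment began when tumors reached 100-200 mm³, five per group. Peptide was injected intratumorally at 3 mg/kg in 100 µL every 3 days for 4 doses; 100 µL PBS was the control. Bioluminescent imaging on day 12, with tumor size and body weight monitored.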

Data set [9] relates to A549. Nature of the data set: Induction of apoptosis in human A549 cells assessed as early apoptotic cells at 8 uM measured after 4 hrs by Annexin V-FITC/propidium iodide staining-based flow cytometry (reference value: 0.39%). The data set is classed as functional. In outline: as §1
For data set [10], the system named is A549. Nature of the data set: Induction of morphological changes in 3D spheroids of human A549 cells assessed as reduction in spheroid volume at 30 uM treated every 2 days for 6 days measured every 3 days during compound dosing by microscopic analysis. In kind it is functional, cell-based. The essentials: as §2
The nature of data set [11]: Toxicity in Balb/c nu/nu mouse xenografted with human A549 cells expressing luciferase gene assessed as change in body weight at 9 mg/kg, ip administered every 2 days for seven times measured on day 14. The data set is classed as organism-based. Conditions: in vivo, 48 h. In outline: (§4)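 Male BALB/c nu/nu mice, 4–6 weeks old, carrying subcutaneous A549-luciferase tumours (right back, cells in sterile PBS), dosed at a tumour size of 100–200 mm³; five per group, PBS controls. Two regimens: 9 mg/kg i.p. (200 µL) every other day ×7, ended day 14; or 3 mg/kg intratumoral (100 µL) every 3 days ×4, ended day 12. Body weight was monitored throughout.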

Data set [12] addresses T1, Solute carrier family 2, facilitated glucose transporter member 1 (Homo sapiens). Nature of the data set: Binding affinity to GLUT1 in human A549 cells assessed as cytotoxicity by measuring reduction in cell viability at 15 uM by trypan blue staining-based assay. The essentials:
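A549 cells stained with trypan blue after peptide treatment at 15 µM. Dead cells appear blue and live cells unstained; live cells were counted.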

Data set [13] concerns A549. Nature of the data set: Induction of apoptosis in human A549 cells assessed as appearance of surface bubbling at 15 uM measured after 24 hrs by scanning electron microscopic analysis. The data set is classed as functional, cell-based.
Data set [14] has as its system A549. Nature of the data set: Antitumor activity against human A549 cells expressing luciferase gene xenografted in Balb/c nu/nu mouse assessed as tumor growth inhibition at 3 mg/kg administered intratumorally every 3 days for four times measured on day 12 by bioluminescent imaging analysis. In kind it is functional, organism-based. In outline:
as §3

The nature of data set [15]: Drug uptake in spleen of Balb/c nu/nu mouse xenografted with human A549 cells expressing luciferase gene at 3 mg/kg administered intratumorally measured after 6 hrs by fluorescence assay. The following applies: in vivo, other. The data set is classed as ADME, organism-based.
The test system of data set [16] is A549. Nature of the data set: Induction of morphological changes in 3D spheroids of human A549 cells assessed as cell shrinkage at 30 uM treated every 2 days for 6 days measured every 3 days during compound dosing by microscopic analysis. The data set is classed as functional, cell-based. In outline:
as §2

Data set [17] deals with A549. Nature of the data set: Induction of apoptosis in human A549 cells assessed as viable cells at 8 uM measured after 4 hrs by Annexin V-FITC/propidium iodide staining-based flow cytometry (reference value: 95.4%). In kind it is functional. Conditions: A549, 4 h, read-out: Activity. The essentials:
as §1

Data set [18] is described as follows: Toxicity in Balb/c nu/nu mouse xenografted with human A549 cells expressing luciferase gene assessed as change in body weight at 3 mg/kg administered intratumorally every 3 days for four times measured on day 12. In kind it is organism-based. The following applies: in vivo, other, 72 h. In outline: as §4
Data set [19] is described as follows: Drug uptake in heart of Balb/c nu/nu mouse xenografted with human A549 cells expressing luciferase gene at 9 mg/kg, ip measured after 6 hrs by fluorescence assay. In kind it is ADME, organism-based. The following applies: in vivo.

The structures appear in SMILES notation. Calls of active or inactive are those of the source. The calls are words filed in the database; no cut-off is given here. *1 amine or outer side, *2 acyl side, *3 side chain or, on linkers, in order; H or OH if unused. Where a SMILES comes first, the peptide text is derived from it. The star is where a group is joined. NH(CH2)3O(βDGlc) = OC[C@H]1O[C@@H](OCCCN*)[C@H](O)[C@@H](O)[C@@H]1O; Glutaryl = O=C(CCCC(=O)[*:2])[*:1]

As for `CC[C@H](C)[C@H](NC(=O)[C@H](Cc1ccccc1)NC(=O)[C@H](CCCNC(=N)N)NC(=O)[C@H](C)NC(=O)[C@@H](NC(=O)[C@H](CO)NC(=O)[C@H](CCCNC(=N)N)NC(=O)[C@H](CCSC)NC(=O)[C@H](C)NC(=O)[C@H](CCCNC(=N)N)NC(=O)[C@H](Cc1ccccc1)NC(=O)[C@H](Cc1c[nH]c2ccccc12)NC(=O)CNC(=O)[C@@H](N)CCCNC(=N)N)[C@@H](C)CC)C(=O)N[C@@H](C)C(=O)N[C@@H](CCCNC(=N)N)C(=O)N[C@@H](CCC(=O)O)C(=O)N[C@@H](CCCNC(=N)N)C(=O)N[C@@H](CC(C)C)C(=O)N[C@@H](CCCNC(=N)N)C(=O)N[C@@H](CCC(=O)O)C(=O)N[C@@H](Cc1cnc[nH]1)C(=O)N[C@@H](CC(C)C)C(=O)O` (H-RGWFRAMRSIARFIARERLREHL-OH), the outcome (in data set [1]; with A549 [6]; in the data set with A549 [8]; in the data set with A549 [10]; in data set [12]; in the data set on A549 [13]) was Active. Further, in the data set with A549 [16], the outcome was Active. Besides, in the data set on A549 [2], the “fold change (FC)” value stood at 1.5. The Activity in the data set on A549 [3] was 0.75%; in the data set on A549 [9], 0.63%; in data set [11], “Non-Toxic”; in data set [18], “Non-Toxic”. In addition, the TGI result with A549 [4] and in the data set on A549 [14] was “Active” each time. Moreover, the Drug uptake entry in data set [5], in data set [7], in data set [15] and in data set [19] was “Active” throughout. Moreover, in the data set with A549 [17], the viability at 8 µM was 88.8%.
As to `CC[C@H](C)[C@H](NC(=O)[C@H](Cc1ccccc1)NC(=O)[C@H](CCCNC(=N)N)NC(=O)[C@H](C)NC(=O)[C@@H](NC(=O)[C@H](CO)NC(=O)[C@H](CCCNC(=N)N)NC(=O)[C@H](CCSC)NC(=O)[C@H](C)NC(=O)[C@H](CCCNC(=N)N)NC(=O)[C@H](Cc1ccccc1)NC(=O)[C@H](Cc1c[nH]c2ccccc12)NC(=O)CNC(=O)[C@H](CCCNC(=N)N)NC(=O)CCCC(=O)NCCCO[C@@H]1O[C@H](CO)[C@@H](O)[C@H](O)[C@H]1O)[C@@H](C)CC)C(=O)N[C@@H](C)C(=O)N[C@@H](CCCNC(=N)N)C(=O)N[C@@H](CCC(=O)O)C(=O)N[C@@H](CCCNC(=N)N)C(=O)N[C@@H](CC(C)C)C(=O)N[C@@H](CCCNC(=N)N)C(=O)N[C@@H](CCC(=O)O)C(=O)N[C@@H](Cc1cnc[nH]1)C(=O)N[C@@H](CC(C)C)C(=O)O` ({NH(CH2)3O(βDGlc)-Glutaryl}-RGWFRAMRSIARFIARERLREHL-OH), the outcome (in data set [1]; in the data set on A549 [6]; in the data set with A549 [8]; with A549 [10]; in data set [12]; in the data set on A549 [13]) was Active. In the data set with A549 [16], the outcome was Active. In the data set on A549 [2], the “fold change (FC)” value was determined as 1.5. Also, the Activity in the data set on A549 [3] was 0.57%; in the data set on A549 [9], 1.1%; in data set [11] it was “Non-Toxic”; in data set [18], “Non-Toxic”. The TGI result in the data set with A549 [4] and in the data set on A549 [14] was “Active” throughout. Besides, the Drug uptake result in data set [5], in data set [7], in [15] and in [19] was “Active” throughout. Besides, the viability at 8 µM with A549 [17] came out at 59.8%.
